# Data reported in ChEMBL document CHEMBL1135693, “Solid-phase synthesis of polyamine toxin analogues: potent and selective antagonists of Ca2+-permeable AMPA receptors” (J Med Chem, 2002).
# pKi: −log10 of the molar value.
# How the values were obtained:
# [1] = Inhibition of the current elicited by 100 uM glutamate by simultaneous co-application of the antagonist in xenopus oocytes injected with a 1:1 mixture of GluR1 flop and GluR2 flop RNA as well as GluR5(Q).; type: functional, cell-based, Xenopus laevis; details: oocyte
# Method in brief: (§1)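 Xenopus laevis oocytes (stage V–VI) injected with 5-30 ng cRNA, either 1:1 GluR1 flop + GluR2 flop or GluR5(Q) flop. After 3-14 days, two-electrode voltage clamp recordings were made in Ringer pH 7.5 (low-Ca2+ Ringer if currents were high). […] Values are means of two independent measurements in triplicate.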
# [2] = Ratio of Ki value at -40 mV to that of -80 mV was determined; type: functional
# Glutamate receptor 1 [3] = target: T1, Glutamate receptor 1 (Homo sapiens, UniProt P42261); assay: Inhibition of the (-80 mV) current elicited by 100 uM glutamate by simultaneous co-application in xenopus oocytes injected with GluR1 flop RNA.; type: cell-based, Oocyte
# T1 sequence (P42261 whole entry): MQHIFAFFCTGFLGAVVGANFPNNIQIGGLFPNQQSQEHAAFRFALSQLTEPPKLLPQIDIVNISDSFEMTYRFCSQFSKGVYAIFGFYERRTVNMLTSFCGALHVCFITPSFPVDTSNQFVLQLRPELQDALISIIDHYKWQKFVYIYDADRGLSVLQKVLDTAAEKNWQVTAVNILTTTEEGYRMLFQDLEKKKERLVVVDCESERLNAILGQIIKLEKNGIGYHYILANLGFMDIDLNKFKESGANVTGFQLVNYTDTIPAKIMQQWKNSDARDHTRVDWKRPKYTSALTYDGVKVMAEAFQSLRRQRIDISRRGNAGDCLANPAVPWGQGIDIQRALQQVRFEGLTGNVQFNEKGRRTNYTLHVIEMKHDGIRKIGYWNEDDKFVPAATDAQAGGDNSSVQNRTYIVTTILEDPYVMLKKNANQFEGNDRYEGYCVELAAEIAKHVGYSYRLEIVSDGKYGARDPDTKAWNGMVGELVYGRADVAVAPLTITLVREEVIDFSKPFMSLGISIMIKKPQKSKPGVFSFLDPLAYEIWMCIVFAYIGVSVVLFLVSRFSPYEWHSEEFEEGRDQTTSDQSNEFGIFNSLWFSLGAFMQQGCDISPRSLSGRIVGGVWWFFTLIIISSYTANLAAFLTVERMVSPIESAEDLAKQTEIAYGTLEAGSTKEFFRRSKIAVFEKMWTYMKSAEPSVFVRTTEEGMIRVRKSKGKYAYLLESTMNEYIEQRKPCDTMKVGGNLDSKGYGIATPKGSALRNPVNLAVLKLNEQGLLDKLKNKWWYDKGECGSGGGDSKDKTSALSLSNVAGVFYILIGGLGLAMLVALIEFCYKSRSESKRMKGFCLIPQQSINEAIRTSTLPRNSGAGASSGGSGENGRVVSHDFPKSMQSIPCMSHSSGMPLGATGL
# Method in brief: (§2)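 Two-electrode voltage clamp of stage V–VI Xenopus laevis oocytes (collagenase-isolated), injected with 5-30 ng GluR1 flop cRNA, recorded 3-14 days later in Ringer (pH 7.5; low-Ca2+ Ringer for high-current cells).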
# Glutamate receptor 1 [4] = target: T1, Glutamate receptor 1; assay: Inhibition of the (-40 mV) current elicited by 100 uM glutamate by simultaneous co-application in xenopus oocytes injected with GluR1 flop RNA.; type: cell-based, Oocyte; method in brief: as §2
# [5] = Inhibition of the current elicited by 100 uM glutamate by simultaneous co-application of the antagonist in xenopus oocytes injected with a 1:1 mixture of GluR1 flop and GluR2 flop RNA; type: functional, cell-based, Xenopus laevis; details: oocyte; method in brief: as §1
SMILES,pKi [1],Ratio [2],pKi (Glutamate receptor 1 [3]),pKi (Glutamate receptor 1 [4]),pKi [5]
CCCC(=O)NC(Cc1ccc(O)cc1)C(=O)NCCCCNCCCCCCCN (configuration not stated),7.22,3.6,7.42,6.87,< 5.00
NCCCNCCCCCCCCNC(=O)C(Cc1ccc(O)cc1)NC(=O)C1CCCCC1 (configuration not stated),,3.1,7.11,6.62,
CCCC(=O)NC(Cc1ccc(O)cc1)C(=O)NCCCCCCCNCCCCN (configuration not stated),6.54,18,6.77,5.52,5.80
CCCC(=O)NC(Cc1ccc(O)cc1)C(=O)NCCCCCCNCCCCCN (configuration not stated),6.10,,6.33,< 5.00,5.19
NCCCNCCCCCCCCNC(=O)C(Cc1ccc(O)cc1)NC(=O)c1cccnc1 (configuration not stated),,2.4,7.06,6.68,
CC(C)(C)C(=O)NC(Cc1ccc(O)cc1)C(=O)NCCCCCCCCNCCCN (configuration not stated),,1.6,7.05,6.85,
CCCCCC(=O)NC(Cc1ccc(O)cc1)C(=O)NCCCCCCCCNCCCN (configuration not stated),,14.7,7.17,6.00,
NCCCNCCCCCCCCNC(=O)C(Cc1ccc(O)cc1)NC(=O)/C=C/c1ccccc1 (configuration not stated),,1.5,6.96,6.77,
NCCCNCCCCCCCCNC(=O)C(Cc1ccc(O)cc1)NC(=O)CCc1ccccc1 (configuration not stated),,1,6.60,6.60,
CCCC(=O)NC(Cc1ccc(O)cc1)C(=O)NCCCCCCCCNCCCN (configuration not stated),6.60,,7.19,5.10,< 5.00
NCCCNCCCCCCCCNC(=O)C(Cc1ccc(O)cc1)NC(=O)Cc1ccccc1 (configuration not stated),,2.3,6.96,6.60,
CC(=O)NC(Cc1ccc(O)cc1)C(=O)NCCCCCCCCNCCCN (configuration not stated),,1.4,6.66,6.52,
NCCCNCCCCCCCCNC(=O)C(Cc1ccc(O)cc1)NC(=O)c1ccncc1 (configuration not stated),,5.1,7.19,6.48,
NCCCNCCCCCCCCNC(=O)C(Cc1ccc(O)cc1)NC(=O)c1ccccc1 (configuration not stated),,1.9,6.89,6.60,
CCCC(=O)NC(Cc1ccc(O)cc1)C(=O)NCCCNCCCCNCCCN (configuration not stated),7.82,,4.66,3.77,< 5.30
CCCC(=O)NC(Cc1ccc(O)cc1)C(=O)NCCCCCCCCCNCCN (configuration not stated),5.68,,6.39,5.21,< 5.00
CCCC(=O)NC(Cc1ccc(O)cc1)C(=O)NCCCCCNCCCCCCN (configuration not stated),5.66,86,8.48,6.54,5.28
NCCCNCCCCCCCCNC(=O)C(Cc1ccc(O)cc1)NC(=O)c1ccccn1 (configuration not stated),,1.3,6.89,6.77,
CCC(=O)NC(Cc1ccc(O)cc1)C(=O)NCCCCCCCCNCCCN (configuration not stated),,2.8,7.00,6.55,
